Measured values as given in ChEMBL document CHEMBL5724801, “EUbOPEN Chemogenomics Library - Multiplex” (2024).
“And” between values parts separate entries of the source, which are not always exact repeats. Equal values may be shown once.

Tested on: U2OS
Assay: Multiplex assay against U2OS
Type: toxicity, cell-based
Details: human
Summary of the method: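 Compound was added to live cells that had been stained at seeding with Hoechst33342, BioTracker Green Microtubule Cytoskeleton Dye, MitoTracker Red and Annexin V Alexa Fluor 680, and imaging followed on a CQ1 microscope at 37°C and 5% CO2. CellPathfinder machine-learning gating divided cells into Hoechst high-intensity objects or normal cells, normal cells into healthy, pyknosed or fragmented nuclei, and pyknosed cells into mitotic or apoptotic. Tubulin, mitochondrial-mass and membrane-permeability phenotypes are per cents of healthy-nucleus cells.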

[1] = 12 h, 1 µM, compound concentration 1 uM
[2] = 12 h, 10 µM, compound concentration 10 uM
[3] = 24 h, 1 µM, compound concentration 1 uM
[4] = 24 h, 10 µM, compound concentration 10 uM
[5] = 48 h, 1 µM, compound concentration 1 uM
[6] = 48 h, 10 µM, compound concentration 10 uM

## Cc1cnc(-c2cc(N3CCN(C(=O)CCS(C)(=O)=O)CC3)ncc2Cl)c(C)c1
[1]
  Population Apoptotic (%): 86% and 100%
  Population Fragmented Nuclei (%): 37% and 18%
  Population Healthy Nuclei (%): 54% and 73%
  Population Hoechst High Intensity Objects (%): 2% and 1%
  Population Membrane Permeable-Phenotype (%): 10%
  Population Mitochondria Different-Phenotype (%): 1% and 7%
  Population Mitotic Cells (%): 13% and 0%
  Population Normal (%): 97% and 98%
  Population Pyknosed Nuclei (%): 8%
  Population Tubulin-Different-Phenotype (%): 2% and 7%
  Total Cell Count: 183 and 111
[2]
  Population Apoptotic (%): 85% and 75%
  Population Fragmented Nuclei (%): 24% and 17%
  Population Healthy Nuclei (%): 67% and 73%
  Population Hoechst High Intensity Objects (%): 1%
  Population Mitochondria Different-Phenotype (%): 3% and 7%
  Population Mitotic Cells (%): 14% and 25%
  Population Normal (%): 98%
  Population Pyknosed Nuclei (%): 8% and 9%
  Total Cell Count: 258 and 88
[3]
  Population Apoptotic (%): 80% and 90%
  Population Fragmented Nuclei (%): 30% and 17%
  Population Healthy Nuclei (%): 62% and 75%
  Population Hoechst High Intensity Objects (%): 2%
  Population Membrane Permeable-Phenotype (%): 5% and 8%
  Population Mitochondria Different-Phenotype (%): 3% and 5%
  Population Mitotic Cells (%): 20% and 10%
  Population Normal (%): 97%
  Population Pyknosed Nuclei (%): 6% and 7%
  Population Tubulin-Different-Phenotype (%): 2% and 8%
  Total Cell Count: 220 and 136
[4]
  Population Apoptotic (%): 80% and 85%
  Population Fragmented Nuclei (%): 20% and 21%
  Population Healthy Nuclei (%): 74% and 64%
  Population Hoechst High Intensity Objects (%): 2% and 0%
  Population Mitochondria Different-Phenotype (%): 2% and 1%
  Population Mitotic Cells (%): 20% and 14%
  Population Normal (%): 97% and 99%
  Population Pyknosed Nuclei (%): 4% and 13%
  Population Tubulin-Different-Phenotype (%): 0% and 7%
  Total Cell Count: 309 and 103
[5]
  Population Apoptotic (%): 78% and 95%
  Population Fragmented Nuclei (%): 29% and 15%
  Population Healthy Nuclei (%): 63% and 73%
  Population Hoechst High Intensity Objects (%): 0% and 1%
  Population Membrane Permeable-Phenotype (%): 3% and 4%
  Population Mitochondria Different-Phenotype (%): 2% and 5%
  Population Normal (%): 99% and 98%
  Population Pyknosed Nuclei (%): 7% and 10%
  Population Tubulin-Different-Phenotype (%): 1% and 3%
  Total Cell Count: 325 and 184
[6]
  Population Apoptotic (%): 94% and 100%
  Population Fragmented Nuclei (%): 11% and 22%
  Population Healthy Nuclei (%): 80% and 71%
  Population Hoechst High Intensity Objects (%): 1% and 3%
  Population Membrane Permeable-Phenotype (%): 4% and 13%
  Population Mitochondria Different-Phenotype (%): 2% and 7%
  Population Mitotic Cells (%): 5% and 0%
  Population Normal (%): 98% and 96%
  Population Pyknosed Nuclei (%): 7% and 5%
  Population Tubulin-Different-Phenotype (%): 2% and 7%

## Cc1cc(=O)n(C)c2cc(N3C(=O)CC[C@H](NS(=O)(=O)CC(C)C)[C@H]3c3ccc(Cl)cc3)ccc12
[1]
  Population Apoptotic (%): 87% and 63%
  Population Fragmented Nuclei (%): 24% and 21%
  Population Healthy Nuclei (%): 66% and 68%
  Population Hoechst High Intensity Objects (%): 3% and 1%
  Population Membrane Permeable-Phenotype (%): 3% and 2%
  Population Mitochondria Different-Phenotype (%): 1% and 2%
  Population Mitotic Cells (%): 12% and 36%
  Population Normal (%): 96% and 98%
  Population Pyknosed Nuclei (%): 9% and 10%
  Population Tubulin-Different-Phenotype (%): 1%
  Total Cell Count: 263 and 110
[2]
  Population Apoptotic (%): 57%
  Population Fragmented Nuclei (%): 21% and 16%
  Population Healthy Nuclei (%): 55% and 60%
  Population Hoechst High Intensity Objects (%): 5% and 3%
  Population Membrane Permeable-Phenotype (%): 63% and 35%
  Population Mitochondria Different-Phenotype (%): 44% and 68%
  Population Mitotic Cells (%): 42%
  Population Normal (%): 94% and 96%
  Population Pyknosed Nuclei (%): 23%
  Population Tubulin-Different-Phenotype (%): 65% and 60%
  Total Cell Count: 240 and 83
[3]
  Population Apoptotic (%): 74% and 82%
  Population Fragmented Nuclei (%): 20% and 18%
  Population Healthy Nuclei (%): 68% and 69%
  Population Hoechst High Intensity Objects (%): 3% and 1%
  Population Membrane Permeable-Phenotype (%): 6% and 9%
  Population Mitochondria Different-Phenotype (%): 3% and 2%
  Population Mitotic Cells (%): 25% and 17%
  Population Normal (%): 96% and 98%
  Population Pyknosed Nuclei (%): 11%
  Population Tubulin-Different-Phenotype (%): 4% and 6%
  Total Cell Count: 322 and 146
[4]
  Population Apoptotic (%): 71% and 81%
  Population Fragmented Nuclei (%): 20% and 26%
  Population Healthy Nuclei (%): 56% and 62%
  Population Hoechst High Intensity Objects (%): 5% and 2%
  Population Membrane Permeable-Phenotype (%): 25% and 36%
  Population Mitochondria Different-Phenotype (%): 40% and 59%
  Population Mitotic Cells (%): 28% and 18%
  Population Normal (%): 94% and 97%
  Population Pyknosed Nuclei (%): 23% and 10%
  Population Tubulin-Different-Phenotype (%): 28% and 50%
  Total Cell Count: 262 and 108
[5]
  Population Apoptotic (%): 77% and 95%
  Population Fragmented Nuclei (%): 14% and 15%
  Population Healthy Nuclei (%): 73%
  Population Hoechst High Intensity Objects (%): 1%
  Population Membrane Permeable-Phenotype (%): 4% and 6%
  Population Mitochondria Different-Phenotype (%): 3% and 5%
  Population Normal (%): 98%
  Population Pyknosed Nuclei (%): 11% and 10%
  Population Tubulin-Different-Phenotype (%): 2% and 4%
  Total Cell Count: 508 and 199
[6]
  Population Apoptotic (%): 84% and 71%
  Population Fragmented Nuclei (%): 25% and 21%
  Population Healthy Nuclei (%): 51% and 60%
  Population Hoechst High Intensity Objects (%): 6% and 5%
  Population Membrane Permeable-Phenotype (%): 15% and 30%
  Population Mitochondria Different-Phenotype (%): 15% and 35%
  Population Mitotic Cells (%): 15% and 28%
  Population Normal (%): 93% and 94%
  Population Pyknosed Nuclei (%): 22% and 18%
  Population Tubulin-Different-Phenotype (%): 10% and 23%
  Total Cell Count: 331 and 120
